Series [1] can be described thus: Antiproliferative activity against mouse KLN205 cells after 5 days by SRB assay. In kind it is functional, cell-based. The conditions noted are these: 120 h. The gist of the method: (§1)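 Adherent cells were exposed for 5 days to four concentrations (0.54, 1.8, 6, 20 µM), each point in triplicate. Cells were fixed in cold 10% TCA, stained with 0.4% SRB in 1% acetic acid and solubilized in 10 mM Tris pH 10, then A490 was read. Time-zero plates were included. IC50 is 50% growth inhibition from 100×(T−T0)/(C−T0).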

Series [2] in a line: Antiproliferative activity against human CRL2813 cells after 5 days by SRB assay. In kind it is functional, cell-based. The conditions noted are these: CRL2813, 120 h. The gist of the method: as §1
Series [3] has as its target Eukaryotic translation initiation factor 2-alpha kinase 1 (Homo sapiens) (UniProt Q9BQI3). In words: Activation of EIF2alpha kinase in human CRL2351 cells assessed as reduction in eIF2-GTP-initiator methionine tRNA ternary complex measuring increase in firefly/renilla luciferase ratio at 5 uM after 16 hrs by dual luciferase reporter gene assay relative to control. In kind it is cell-based. In outline:
(§2)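 CRL-2351 cells (10^4 per well) were transiently transfected one day after seeding with the bidirectional pBISA-DL(ATF-4) firefly/renilla luciferase plasmid (Lipofectamine 2000). After 16 h compound exposure, lysates were read by Dual-Glo luciferase. F/R ratio was normalized to DMSO vehicle (F/R = 1). Runs were dose-response with at least four points, in triplicate.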

Series [4] in a line: Antiproliferative activity against human CRL2351 cells after 5 days by SRB assay. The format is functional, cell-based. The note with it: 120 h. In outline: as §1
For series [5], the target named is Eukaryotic translation initiation factor 2-alpha kinase 1 (Homo sapiens) (UniProt Q9BQI3). Put plainly: Activation of EIF2alpha kinase in human CRL2351 cells assessed as reduction in eIF2-GTP-initiator methionine tRNA ternary complex measuring increase in firefly/renilla luciferase ratio at 2.5 to 20 uM after 16 hrs by dual luciferase reporter gene assay relative to control. The format is cell-based. The gist of the method:
as §2

The target is the same in series [6]. In words: Activation of EIF2alpha kinase in human CRL2351 cells assessed as reduction in eIF2-GTP-initiator methionine tRNA ternary complex measuring increase in firefly/renilla luciferase ratio at 10 uM after 16 hrs by dual luciferase reporter gene assay relative to control. In kind it is cell-based. In outline: as §2
Series [7] shares this target. Put plainly: Activation of EIF2alpha kinase in human CRL2351 cells assessed as reduction in eIF2-GTP-initiator methionine tRNA ternary complex measuring increase in firefly/renilla luciferase ratio at 40 uM after 16 hrs by dual luciferase reporter gene assay relative to control. The format is cell-based. The gist of the method: as §2
Series [8] has the same target. Put plainly: Activation of EIF2alpha kinase in human CRL2351 cells assessed as CHOP protein expression at 5 uM […] by Western blot analysis. The format is cell-based. In outline:
(§3)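 Cells were grown to 70% confluency in serum-containing medium without antibiotics, then treated (KLN at 20 µM, CRL-2351 at 5 µM) for 6 h. They were washed in cold PBS and lysed on ice for 1 h. Protein was measured by BCA. SDS-PAGE immunoblots were probed for phospho-Ser51 eIF2α, total eIF2α, CHOP and β-actin.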

The target is the same in series [9]. Put plainly: Activation of EIF2alpha kinase in human CRL2351 cells assessed as CHOP mRNA expression at 5 uM after 5 hrs by PCR analysis. The format is cell-based.
Series [10] has as its target Eukaryotic translation initiation factor 2-alpha kinase 1 (Mus musculus) (UniProt Q9Z2R9). In words: Activation of EIF2alpha kinase in mouse KLN205 cells assessed as CHOP mRNA expression at 20 uM after 5 hrs by PCR analysis. The format is cell-based.
In series [11] the target is Eukaryotic translation initiation factor 2-alpha kinase 1 (Homo sapiens) (UniProt Q9BQI3). Put plainly: Activation of EIF2alpha kinase in human CRL2351 cells assessed as phosphorylation of eIF2alpha at 5 uM […] by Western blot analysis. In kind it is cell-based. The gist of the method:
as §3

Series [12] in a line: Aqueous solubility of compound. In kind it is physicochemical. The note with it: buffer.
In series [13] the target is Eukaryotic translation initiation factor 2-alpha kinase 1 (Mus musculus) (UniProt Q9Z2R9). Put plainly: Activation of EIF2alpha kinase in mouse KLN205 cells assessed as reduction in eIF2-GTP-initiator methionine tRNA ternary complex measuring increase in firefly/renilla luciferase ratio at 20 uM after 16 hrs by dual luciferase reporter gene assay relative to control. The format is cell-based. The gist of the method: (§4)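 KLN-205 cells were stably transfected with the bidirectional pBISA-DL(ATF-4) firefly/renilla luciferase reporter: 10^5 cells were seeded per 60-mm dish, transfected the next day and selected with antibiotics. After 16 h compound exposure, lysates were read by Dual-Glo luciferase. F/R ratio was normalized to DMSO vehicle (F/R = 1).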

Series [14] has the same target. Put plainly: Activation of EIF2alpha kinase in mouse KLN205 cells assessed as CHOP protein expression at 20 uM after […] by Western blot analysis. The format is cell-based. The gist of the method:
as §3

Series [15] addresses Eukaryotic translation initiation factor 2-alpha kinase 1 (Homo sapiens) (UniProt Q9BQI3). Put plainly: Activation of EIF2alpha kinase in human CRL2351 cells assessed as reduction in eIF2-GTP-initiator methionine tRNA ternary complex measuring increase in firefly/renilla luciferase ratio at 2.5 uM after 16 hrs by dual luciferase reporter gene assay relative to control. The format is cell-based. In outline: as §2

The target of series [16] is Eukaryotic translation initiation factor 2-alpha kinase 1 (Mus musculus) (UniProt Q9Z2R9). In words: Activation of EIF2alpha kinase in mouse KLN205 cells assessed as phosphorylation of eIF2alpha at 20 uM […] by Western blot analysis. The format is cell-based. The gist of the method: as §3
Series [17] shares this target. In words: Activation of EIF2alpha kinase in mouse KLN205 cells assessed as reduction in eIF2-GTP-initiator methionine tRNA ternary complex measuring increase in firefly/renilla luciferase ratio at 2.5 to 80 uM after 16 hrs by dual luciferase reporter gene assay relative to control. The format is cell-based. In outline:
as §4

Series [18] deals with Eukaryotic translation initiation factor 2-alpha kinase 1 (Homo sapiens) (UniProt Q9BQI3). Put plainly: Activation of EIF2alpha kinase in human CRL2351 cells assessed as reduction in eIF2-GTP-initiator methionine tRNA ternary complex measuring increase in firefly/renilla luciferase ratio at 2.5 to 80 uM after 16 hrs by dual luciferase reporter gene assay relative to control. The format is cell-based. In outline: as §2

For series [19], the target named is Eukaryotic translation initiation factor 2-alpha kinase 1 (Mus musculus) (UniProt Q9Z2R9). In words: Activation of EIF2alpha kinase in mouse KLN205 cells assessed as reduction in eIF2-GTP-initiator methionine tRNA ternary complex measuring increase in firefly/renilla luciferase ratio at 5 uM after 16 hrs by dual luciferase reporter gene assay relative to control. The format is cell-based. The gist of the method: as §4

Series [20] has as its target Eukaryotic translation initiation factor 2-alpha kinase 1 (Homo sapiens) (UniProt Q9BQI3). Put plainly: Activation of EIF2alpha kinase in human CRL2351 cells assessed as reduction in eIF2-GTP-initiator methionine tRNA ternary complex measuring increase in firefly/renilla luciferase ratio at 20 uM after 16 hrs by dual luciferase reporter gene assay relative to control. The format is cell-based. In outline:
as §2

Activity calls are given as the source filed them. The calls are words filed in the database; no cut-off is given here.

Sequence of Eukaryotic translation initiation factor 2-alpha kinase 1 (Homo sapiens) (Q9BQI3 whole entry): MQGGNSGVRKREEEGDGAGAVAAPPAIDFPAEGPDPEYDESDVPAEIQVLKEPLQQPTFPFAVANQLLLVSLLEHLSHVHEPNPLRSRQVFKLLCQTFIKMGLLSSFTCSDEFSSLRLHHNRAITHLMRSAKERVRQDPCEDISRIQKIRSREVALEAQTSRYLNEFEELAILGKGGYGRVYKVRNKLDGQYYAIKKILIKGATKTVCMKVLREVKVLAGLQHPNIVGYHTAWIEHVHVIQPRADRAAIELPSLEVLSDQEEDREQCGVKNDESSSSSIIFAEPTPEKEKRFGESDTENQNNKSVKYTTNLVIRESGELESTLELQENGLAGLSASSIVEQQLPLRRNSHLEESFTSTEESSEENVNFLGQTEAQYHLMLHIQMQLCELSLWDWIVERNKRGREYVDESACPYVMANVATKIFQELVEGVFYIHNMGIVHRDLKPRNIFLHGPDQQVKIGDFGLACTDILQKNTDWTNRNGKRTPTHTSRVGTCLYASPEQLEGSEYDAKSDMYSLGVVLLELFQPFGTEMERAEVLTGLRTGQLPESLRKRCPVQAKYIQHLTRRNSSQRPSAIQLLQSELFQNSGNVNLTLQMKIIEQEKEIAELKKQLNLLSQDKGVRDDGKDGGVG
Sequence of Eukaryotic translation initiation factor 2-alpha kinase 1 (Mus musculus) (Q9Z2R9 whole entry): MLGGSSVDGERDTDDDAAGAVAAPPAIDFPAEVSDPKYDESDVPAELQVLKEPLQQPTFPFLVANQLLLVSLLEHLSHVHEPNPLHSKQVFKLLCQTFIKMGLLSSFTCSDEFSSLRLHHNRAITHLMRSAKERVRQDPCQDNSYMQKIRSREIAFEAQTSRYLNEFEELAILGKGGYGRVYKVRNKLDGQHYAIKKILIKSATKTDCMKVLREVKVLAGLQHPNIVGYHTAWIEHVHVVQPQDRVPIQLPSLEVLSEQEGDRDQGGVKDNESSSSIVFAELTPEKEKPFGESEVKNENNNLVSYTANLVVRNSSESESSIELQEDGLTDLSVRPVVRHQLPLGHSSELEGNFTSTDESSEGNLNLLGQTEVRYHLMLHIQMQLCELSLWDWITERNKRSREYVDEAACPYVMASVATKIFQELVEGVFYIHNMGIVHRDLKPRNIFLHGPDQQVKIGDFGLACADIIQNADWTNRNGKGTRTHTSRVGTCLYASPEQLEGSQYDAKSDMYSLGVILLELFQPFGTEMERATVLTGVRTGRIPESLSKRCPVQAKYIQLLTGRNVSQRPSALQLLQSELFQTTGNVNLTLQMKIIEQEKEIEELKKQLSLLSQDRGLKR

For the molecule `COc1cc(NC(=O)Nc2ccc(Cl)c(C(F)(F)F)c2)ccc1C`, the IC50 in [1] stood at 18600 nM; in series [2], 2800 nM; in [4], 2300 nM. Also, the Ratio in series [3] was 8.

`Cc1ccc(NC(=O)Nc2ccc(Cl)c(Cl)c2)cc1OCCN(C)C`: the result in [5] was Active. Also, the figures for the IC50 in series [1], in series [2] and in series [4] were 14700 nM, 5800 nM and 4100 nM, respectively.

For `Cc1ccc(NC(=O)Nc2ccc(Cl)c(C(F)(F)F)c2)cc1OCCN1CCNCC1`, the IC50 in [1] is over 20000 nM; in series [2], 2500 nM; in [4], 1800 nM.

As to `Cc1ccc(NC(=O)Nc2cc(C(F)(F)F)cc(C(F)(F)F)c2)cc1OCCN(C)C`, the IC50 turned out to be 8900 nM in [1], 7600 nM in series [2] and 2400 nM in series [4]. In addition, the Ratio in [6] was found to be 9.

On to `Cc1ccc(NC(=O)Nc2cc(C(F)(F)F)cc(C(F)(F)F)c2)cc1O`, for which the IC50 in [1] came to 15700 nM; in series [2], 1200 nM; in series [4] it was 2800 nM.

On to `Cc1ccc(NC(=O)Nc2ccc(Cl)c(C(F)(F)F)c2)cc1OCCN(C)C`, for which the figures for the IC50 in series [1], in series [2] and in series [4] were 13600 nM, 2300 nM and 2400 nM, respectively.

As for `O=C(Nc1ccc(Cl)c(Cl)c1)Nc1ncccc1O`, the Ratio in [7] was 12. In addition, the IC50 was over 20000 nM in series [1], 1600 nM in [2] and 1400 nM in series [4].

With `O=C(Nc1cc(C(F)(F)F)cc(C(F)(F)F)c1)Nc1cc(C(F)(F)F)cc(C(F)(F)F)c1`, the result in series [8], in series [9], in series [10], in [11], in series [13] and in [14] was Active. Also, in [16], the outcome was Active. Moreover, the solubility result in series [12] was “Insoluble”. In addition, the IC50 stood at 4200 nM in series [1], 300 nM in [2] and 1800 nM in series [4]. Besides, the Ratio in [15] was 11.

On to `Cc1ccc(NC(=O)Nc2ccc(Cl)c(Cl)c2)cc1OCCN1CCOCC1`, for which the outcome in [5] was Active. The IC50 in series [1] is over 20000 nM; in series [2], 12000 nM; in series [4], 2400 nM.

With `O=C(Nc1ccc(Cl)c(C(F)(F)F)c1)Nc1ccc(Cl)c(C(F)(F)F)c1`, the solubility entry in [12] was “Insoluble”. Further, the results for the IC50 in series [1], in series [2] and in [4] were 1300 nM, 1800 nM and 2400 nM, respectively. Also, the Ratio in series [15] is 11.

Regarding `Cc1ccc(NC(=O)Nc2cc(C(F)(F)F)cc(C(F)(F)F)c2)cc1OCCN1CCNCC1`, the IC50 in series [1] was over 20000 nM; in series [2], 3200 nM; in [4], 4200 nM. For the same molecule, in series [6], the Ratio was 9.

As for `Cc1ccc(NC(=O)Nc2cc(C(F)(F)F)cc(C(F)(F)F)c2)cc1OCCN1CCOCC1`, the IC50 in series [1] worked out at 18800 nM; in series [2] it was 800 nM; in [4] it was 2300 nM. In addition, in [6], the Ratio was 10.

With `O=C(Nc1ccc(Cl)c(C(F)(F)F)c1)Nc1ncccc1O`, the outcome in series [8], in series [9], in [10], in series [11], in series [14] and in series [17] was Active. Moreover, the result in [18] and in series [16] was Active. The values for the IC50 in [1], in series [2] and in series [4] were 15400 nM, 600 nM and 800 nM, respectively.

For `Cc1ccc(NC(=O)Nc2ccc(Cl)c(Cl)c2)cc1OCCN1CCNCC1`, the result in series [5] was Active. Moreover, the IC50 in series [1] was over 20000 nM; in series [2], 5200 nM; in series [4], 5000 nM.

Regarding `Cc1ccc(NC(=O)Nc2ccc(Cl)c(C(F)(F)F)c2)cc1OCCN1CCOCC1`, the results for the IC50 in series [1], in series [2] and in series [4] were over 20000 nM, 1100 nM and 2600 nM, respectively.

Consider `O=C(Nc1ccc(Cl)c(Cl)c1)Nc1ccc(Cl)c(Cl)c1`, for which the solubility entry in series [12] is “Insoluble”. In addition, the IC50 is over 20000 nM in series [1], 1000 nM in [2] and 2400 nM in series [4]. Also, the Ratio in series [3] came out at 11.

As to `COc1cc(NC(=O)Nc2ccc(Cl)c(Cl)c2)ccc1C`, the result in series [8], in [5], in [9], in series [10], in series [11] and in series [14] was inactive. The result in series [16] was inactive. The IC50 in [1] was over 20000 nM; in series [2], 500 nM; in series [4], 800 nM. In [3], the Ratio is under 2.

In the case of `Cc1ccc(NC(=O)Nc2ccc(Cl)c(C(F)(F)F)c2)cc1O`, the IC50 in [1] was over 20000 nM; in [2], 1600 nM; in series [4] it was 9500 nM. Also, in [6], the Ratio amounted to 11.

With `COc1cc(NC(=O)Nc2cc(C(F)(F)F)cc(C(F)(F)F)c2)ccc1C`, the result in series [8], in series [9], in [10], in series [11], in series [19] and in [14] was Active. Further, the result in series [16] was Active. Besides, the IC50 in series [1] is 6600 nM; in [2], 500 nM; in series [4], 1800 nM. The Ratio in [3] came to 9.

Turning to `Cc1ccc(NC(=O)Nc2ccc(Cl)c(Cl)c2)cc1O`, the IC50 in series [1] was over 20000 nM; in series [2], 2300 nM; in [4], 7500 nM. Also, in [20], the Ratio came out at 11.

`O=C(Nc1cc(C(F)(F)F)cc(C(F)(F)F)c1)Nc1ncccc1O`: the concentration for half-maximal inhibition (IC50) was 14800 nM in [1], 600 nM in series [2] and 700 nM in series [4].

(Values after ChEMBL document CHEMBL1938338, “In vitro inhibition of translation initiation by N,N'-diarylureas--potential anti-cancer agents” (Bioorg Med Chem Lett, 2012).)
